High-throughput results (PubChem)
A selection: hits, their analogues and other compounds. The true share with any hit is near 29%.
tolC growth inh – growth inhibitors of E. coli BW25113 tolC mutant. OD615. growth inhibition, % at 10 µM (by protocol). actives 2.2% (n = 65,000). AID 573;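 active = growth inhibition at or above a cutoff equal to the mean over every tested compound plus 3 SD, cut at about 60% in these data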;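 also: growth measured after 20 h incubation at 37 °C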
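signal = optical density read at 615 nm | test system = E. coli ΔtolC::kan strain BW25113 | timing = 20 h compound exposure of bacteria at 37 °C | buffer or medium = LB medium plus 50 µg/mL kanamycin | compound dosing = 10 µM final, single dose | evaluation = % inhibition of E. coli growth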
CYP2C19 inhib – human CYP2C19 inhibition. P33261. actives 21% (n = 96,000). CYP2C19 Supersomes, luciferin-H EGE luminescence, 30 min. inhibition, % at 5 µM;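 active = CYP2C19 inhibition above a set limit at 5 µM in the primary screen, cut at about 50% in these data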
Target sequence (P33261 whole entry, looked up): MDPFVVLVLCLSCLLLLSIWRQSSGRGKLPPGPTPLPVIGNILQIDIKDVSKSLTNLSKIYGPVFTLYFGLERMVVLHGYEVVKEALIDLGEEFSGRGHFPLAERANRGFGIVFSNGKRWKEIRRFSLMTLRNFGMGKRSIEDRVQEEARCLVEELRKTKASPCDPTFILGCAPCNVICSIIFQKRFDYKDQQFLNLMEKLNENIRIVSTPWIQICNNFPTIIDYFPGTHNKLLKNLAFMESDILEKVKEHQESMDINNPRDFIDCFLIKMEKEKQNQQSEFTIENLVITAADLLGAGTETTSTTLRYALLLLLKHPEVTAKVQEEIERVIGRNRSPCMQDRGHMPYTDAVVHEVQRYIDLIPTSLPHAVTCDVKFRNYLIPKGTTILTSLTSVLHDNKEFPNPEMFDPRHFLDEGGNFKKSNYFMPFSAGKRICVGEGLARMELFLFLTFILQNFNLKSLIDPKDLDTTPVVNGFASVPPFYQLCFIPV
CYP2C9 activ – activators of human CYP2C9. actives 1.4% (n = 96,000). AID 1024. P11712. recombinant CYP2C9, luciferin-H conversion, luminescence; active compounds read high; factor 1 = untreated enzyme, 0 = blocked. activation factor at 5 µM;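 active = activation factor of 2 or more for CYP2C9 at a 5 µM dose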
Ecoli WT expand – blocks growth of wild type E. coli BW25113; OD600 absorbance; growth inhibition, % at 100 µM; actives 0.15% (n = 98,000); AID 710;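 active = growth inhibition above about 50% at one test dose, limit read from the data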;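 also: growth measured after 20 h incubation at 37 °C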
CYP2C19 activ – cytochrome P450 2C19 (human) activation; P33261; recombinant CYP2C19, luciferin-H EGE luminescence; active compounds read high; 0 = fully inhibited enzyme, 1 = untreated enzyme; activation factor at 5 µM; 96,000 tested, under 10 active; AID 1025;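 active = activation factor of at least 2 at 5 µM in the primary screen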
CYP2C9 inh – blocks human cytochrome P450 2C9; CYP2C9 Supersomes, luciferin-H conversion, luminescence; inhibition, % at 5 µM; actives 20% (n = 96,000); AID 777;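 active = blocking of liver enzyme CYP2C9 beyond about 50% at 5 µM, limit read from the data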
Of the large screens only hits and unclear results are named; the others gave an inactive call.

Cc1cc(OCc2nn[nH]n2)c2c(C)c(CC(=O)O)c(=O)oc2c1	none
COc1ccc2oc(-c3ccccc3)c(C(N)=O)c2c1	none
COc1ccc(CCNc2oc(COc3ccc(F)cc3)nc2C#N)cc1	tolC growth inh 96, CYP2C19 inhib 53, CYP2C9 inh 70
COc1ccc(N(CC(=O)NC2CCCCC2)S(=O)(=O)c2cccnc2)cc1	CYP2C19 inhib 53, CYP2C9 inh 65
CCc1cc2cc(C)ccc2nc1SCC(=O)N1CCN(C(=O)c2ccco2)CC1	CYP2C9 inh 70.3
N#Cc1c(-c2ccccc2)ccn(Cc2cccc(Cl)c2)c1=O	CYP2C19 inhib 77, CYP2C9 inh 51 (no result: tolC growth inh)
CC(=O)Nc1ccc(NS(=O)(=O)Cc2ccccc2)cc1	CYP2C19 inhib 58
COC(=O)c1ccccc1NC(=O)Cn1cnc2c1c(=O)n(C)c(=O)n2C	none (no result: CYP2C19 inhib, CYP2C9 activ, Ecoli WT expand, CYP2C19 activ, CYP2C9 inh)
COC(=O)c1ccc(NC2CC(=O)N(c3ccccc3C)C2=O)cc1 (stereo unspecified)	CYP2C19 inhib 60 (no result: tolC growth inh)
Cc1ccccc1NC(=O)c1ccc(CN2CCc3ccccc3C2)cc1	none (no result: tolC growth inh)
CCOC(=O)c1cccc(NC(=O)CCS(=O)(=O)c2ccc(Br)s2)c1	none (no result: tolC growth inh)
COCc1nnc(NS(=O)(=O)c2ccc(Br)cc2)s1	CYP2C9 inh 57
Cc1cc(C)cc(NC(=S)N2CCC(c3nc4ccccc4s3)CC2)c1	none (no result: tolC growth inh)
CCOC(=O)CCCNC(=O)COC(=O)c1cccc(C)c1O	CYP2C19 inhib 67
Cn1c2c(c(=O)n(C)c1=O)C(c1cccc(Br)c1)C1C(=O)c3ccccc3C1=N2 (stereo unspecified)	none (no result: CYP2C19 inhib, CYP2C9 activ, Ecoli WT expand, CYP2C19 activ, CYP2C9 inh)
N#CC1=C(N)SC(N)=C(C#N)C1Cc1ccccc1	none
COCCCn1c(SCC(=O)NCc2ccco2)nc2sc3c(c2c1=O)CCC3	none
Cc1cccc(-c2nnc(SCc3ccccc3)o2)c1	none (no result: tolC growth inh)
ONC(=Nc1ccc(Cl)cc1)c1ccccc1	CYP2C19 inhib 91 (no result: tolC growth inh)
Cc1cc(C)c(N2C(=NC(=O)CCCC(=O)O)SC3CS(=O)(=O)CC32)c(C)c1 (stereo unspecified)	none
Cc1ccc(N=Cc2sc(O)c3ccccc23)c(C)c1	CYP2C9 inh 63 (no result: tolC growth inh)
Nc1nc(CSc2nc3ccccc3[nH]2)cs1	CYP2C19 inhib 76
COCC(N)(c1ccccc1)c1nc2ccccc2n1C (stereo unspecified)	CYP2C19 inhib 52
CCc1nc(C)cn1S(=O)(=O)c1ccc(Cl)c(Cl)c1Cl	CYP2C19 inhib 95, CYP2C9 inh 60
COc1ccc2c(c1)CC(C1(O)C(=O)Nc3ccccc31)C2=O (stereo unspecified)	CYP2C19 inhib 83
CCCn1c(=O)c2ccccc2n2c(SCc3nc4ccccc4s3)nnc12	CYP2C19 inhib 90.5, CYP2C9 inh 72.5
N#Cc1c2n(c3c(=O)n(Cc4ccccc4Cl)cnc13)CCCCC2	CYP2C19 inhib 59.0, CYP2C9 inh 67.6
c1ccc(NCCCNc2ccccc2)cc1	CYP2C19 inhib 98, CYP2C9 inh 86
C=CCNC(=O)c1onc(CSc2ccccc2C)c1C(=O)O	none (no result: tolC growth inh)
CC(C)c1nnc(NC(=O)CSc2nc3ccccc3s2)s1	none
CCCC[n+]1ccn(-c2nc3ccccc3nc2[N-]S(=O)(=O)c2ccc(C)cc2)c1	CYP2C9 inh 72 (no result: tolC growth inh)
COc1ccc(C(=O)NNC(=O)CN2CCC(n3nnc4cc(C(F)(F)F)ccc43)CC2)cc1	none (no result: tolC growth inh)
CCOc1cc(CNCc2ccccn2)ccc1OCC(=O)NC1CCCCC1	none (no result: tolC growth inh)
O=C1c2ccc(Oc3ccc4c(c3)C(=O)N(CCCO)C4=O)cc2C(=O)N1CCCO	none
Cc1ccc(-n2ncc(C#N)c2/N=C/N2CCN(C)CC2)cc1	none
O=C(Nc1ccc2c(c1)CCC2)c1ccc(Br)o1	CYP2C19 inhib 76 (no result: tolC growth inh)
Cn1c(=O)[nH]c(=O)c2c1nc(N1CCOCC1)n2CCCSc1ncccn1	none
CCn1c(Cn2nnc(-c3ccccc3)n2)nnc1SCC(=O)Nc1ccc(C(C)=O)cc1	none
CCOc1ccc(S(=O)(=O)Nc2cc(Cl)ccc2O)cc1	tolC growth inh 67, CYP2C19 inhib 100, CYP2C9 inh 100
COc1ccc(/C=N/NC(=O)c2ccc(Cn3cc([N+](=O)[O-])cn3)o2)c(OC)c1C	none (no result: tolC growth inh)
CCc1noc(C)c1C(=O)NCCc1ccc(OC)c(OC)c1	none
COC(=O)c1ccc(C)c(NC(=O)Cn2cnc3ccccc3c2=O)c1	CYP2C19 inhib 82, CYP2C9 inh 99
O=c1[nH]c(Cc2ccccc2)nc2scc(-c3ccccc3)c12	none (no result: tolC growth inh)
O=C(NCCc1ccccc1)c1ccc(Cl)c([N+](=O)[O-])c1	none (no result: tolC growth inh)
CC(C)c1nc(N2CCOCC2)c(C#N)c2c1CCC2	none
O=C(NCC(=O)N(Cc1cccs1)C(C(=O)NC1CCCC1)c1ccco1)c1cccs1 (stereo unspecified)	CYP2C19 inhib 86.7, CYP2C9 inh 89.0
CCC1(C)N=C(c2ccc3c(c2)OCO3)CC(c2ccccc2O)N1 (stereo unspecified)	CYP2C19 inhib 59.4, CYP2C9 inh 74.0 (no result: tolC growth inh)
Cc1cc(C(=O)Nc2nc3c(C)cccc3s2)c(C)o1	none (no result: tolC growth inh)
O=C(Nc1ccc(-c2cn3ccsc3n2)cc1)c1ccc(F)c(S(=O)(=O)N2CCOCC2)c1	none
COc1nc(NCCc2ccc(OC)c(OC)c2)nc(OC)n1	none
CNC(=O)COc1ccc(-c2nn(C)c(=O)c3ccccc23)cc1	none (no result: tolC growth inh)
O=C(CN1CCC2(CC1)OCCO2)c1ccc2cc[nH]c2c1	CYP2C19 inhib 86
Cc1cccc(S(=O)(=O)c2c(N)n(Cc3ccco3)c3nc4ccccc4nc23)c1	CYP2C19 inhib 91, CYP2C9 inh 96
Cc1ccc(NC(=O)C2CC(=O)OC23CCOC(C)(C)C3)cc1 (stereo unspecified)	CYP2C19 inhib 66.3 (no result: tolC growth inh)
O=C(NCc1cccnc1)/C(=C/c1ccc(-c2ccc(Cl)cc2)o1)S(=O)(=O)c1ccccc1	CYP2C19 inhib 67 (no result: tolC growth inh)
C=C1[C@@H](C)C2[C@H](Cc3ccccc3)NC(=O)[C@]23OC(=O)CC[C@H](O)CCC[C@H](C)C/C=C/[C@H]3[C@@H]1O (stereo partly specified)	none (no result: CYP2C19 inhib, CYP2C9 activ, Ecoli WT expand, CYP2C19 activ, CYP2C9 inh)
COc1cc(Br)cc(CN2CCN(C/C=C/c3ccccc3)CC2)c1O	CYP2C19 inhib 60
Cc1ccsc1/C=C/c1ccc2cccc(O)c2n1	CYP2C19 inhib 56.8, CYP2C9 inh 72.6 (no result: tolC growth inh)
O=C(NCc1cccnc1)c1cccc(F)c1	none
COc1cc(S(=O)(=O)NCc2cccnc2)c(OC)cc1Br	none (no result: tolC growth inh)
CCc1nc(-c2ccc(-c3ccc(OC)cc3)nc2OC)no1	none (no result: CYP2C19 inhib, CYP2C9 activ, CYP2C19 activ, CYP2C9 inh)
CCNC(=O)n1nccc1C(C)Oc1ccc(Cl)cc1 (stereo unspecified)	CYP2C19 inhib 88, CYP2C9 inh 71 (no result: tolC growth inh)
CCOC(=O)c1c(C)nc2sc(C(=O)Nc3ccc(C(C)=O)cc3)c(N)c2c1-c1ccc(OC)cc1	CYP2C19 inhib 59.9, CYP2C9 inh 62.2 (no result: tolC growth inh)
Cc1nc(CN2CCN(C(=O)c3ccc(C(C)(C)C)cc3)CC2)cs1	none (no result: tolC growth inh)
Clc1ccc(OCCCc2nc(-c3ccncc3)no2)c(Cl)c1	CYP2C19 inhib 87, CYP2C9 inh 84 (no result: tolC growth inh)
COC(=O)c1ccccc1NC(=O)c1cc(-c2cccc(OC)c2)on1	none (no result: CYP2C19 inhib, CYP2C9 activ, Ecoli WT expand, CYP2C19 activ, CYP2C9 inh)
